Drawing on ChEMBL document CHEMBL2163220 (J Med Chem, 2012), this text covers Activity for one compound.

Each structure is given as a SMILES string. Calls of active or inactive are those of the source. The rule behind the calls is not given here.

The target of assay [1] is T1, Androgen receptor (Homo sapiens) (UniProt P10275).
T1 sequence (whole entry): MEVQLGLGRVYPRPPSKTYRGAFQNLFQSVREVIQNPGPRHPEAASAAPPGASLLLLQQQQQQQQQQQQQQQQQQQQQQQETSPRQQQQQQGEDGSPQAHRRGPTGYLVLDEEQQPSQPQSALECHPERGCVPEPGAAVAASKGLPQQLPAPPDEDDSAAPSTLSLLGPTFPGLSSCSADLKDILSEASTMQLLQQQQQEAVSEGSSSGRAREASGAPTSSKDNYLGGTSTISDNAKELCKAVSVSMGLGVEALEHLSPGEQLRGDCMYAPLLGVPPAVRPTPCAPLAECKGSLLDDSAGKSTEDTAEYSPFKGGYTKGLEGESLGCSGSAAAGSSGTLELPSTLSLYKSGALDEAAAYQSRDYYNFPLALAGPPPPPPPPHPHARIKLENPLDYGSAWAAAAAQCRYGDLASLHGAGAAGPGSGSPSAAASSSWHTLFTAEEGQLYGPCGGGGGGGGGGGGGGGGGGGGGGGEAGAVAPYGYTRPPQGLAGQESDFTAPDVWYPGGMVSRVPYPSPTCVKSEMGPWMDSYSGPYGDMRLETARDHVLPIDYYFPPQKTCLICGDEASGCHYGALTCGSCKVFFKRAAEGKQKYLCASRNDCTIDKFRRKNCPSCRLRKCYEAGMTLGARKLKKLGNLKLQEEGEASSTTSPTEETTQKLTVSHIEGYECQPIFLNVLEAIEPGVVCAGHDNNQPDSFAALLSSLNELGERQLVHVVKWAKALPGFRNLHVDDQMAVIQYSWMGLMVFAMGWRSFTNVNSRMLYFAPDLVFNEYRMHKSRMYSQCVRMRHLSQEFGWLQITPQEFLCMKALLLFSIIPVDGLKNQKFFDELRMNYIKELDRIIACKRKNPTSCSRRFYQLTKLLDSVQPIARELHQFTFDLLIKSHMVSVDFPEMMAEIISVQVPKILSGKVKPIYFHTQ
The experiment in a line: Antagonist activity at androgen receptor in human PC3 cells assessed as increase in Maspin promoter activity at 5 uM by luciferase reporter gene assay. In kind it is functional, cell-based. Particulars: PC-3. In a few lines:
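PC-3 cells were transfected with maspin-luc, with or without cotransfected AR. Cells were exposed to DMSO vehicle or compound at 2.5 and 5 μM. Luciferase activity was measured in triplicate.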

Assay [2] concerns the target T2, Glucocorticoid receptor (Homo sapiens) (UniProt P04150).
T2 sequence (whole entry): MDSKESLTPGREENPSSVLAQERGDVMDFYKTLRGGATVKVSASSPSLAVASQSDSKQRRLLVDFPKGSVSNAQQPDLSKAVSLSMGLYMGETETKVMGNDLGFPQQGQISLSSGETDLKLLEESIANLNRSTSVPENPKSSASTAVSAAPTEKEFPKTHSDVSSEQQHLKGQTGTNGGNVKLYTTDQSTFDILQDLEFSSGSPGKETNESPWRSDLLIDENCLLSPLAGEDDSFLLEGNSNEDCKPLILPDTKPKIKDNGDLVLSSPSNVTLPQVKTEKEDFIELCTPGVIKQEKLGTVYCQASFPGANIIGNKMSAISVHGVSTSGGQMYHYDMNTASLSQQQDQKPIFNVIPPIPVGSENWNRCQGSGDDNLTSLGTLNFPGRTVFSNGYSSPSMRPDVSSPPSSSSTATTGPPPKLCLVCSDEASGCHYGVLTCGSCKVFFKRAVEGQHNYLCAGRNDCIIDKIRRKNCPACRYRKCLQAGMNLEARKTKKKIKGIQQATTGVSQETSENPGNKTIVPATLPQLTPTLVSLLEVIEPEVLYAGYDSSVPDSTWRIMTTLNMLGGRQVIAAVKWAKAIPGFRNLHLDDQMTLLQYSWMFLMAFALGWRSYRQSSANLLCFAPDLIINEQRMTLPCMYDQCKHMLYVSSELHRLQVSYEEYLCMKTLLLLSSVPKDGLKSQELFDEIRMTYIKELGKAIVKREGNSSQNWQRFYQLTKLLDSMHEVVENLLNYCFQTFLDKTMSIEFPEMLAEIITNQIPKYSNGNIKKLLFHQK
The experiment in a line: Antagonist activity at glucocorticoid receptor expressed in human PC3 cells assessed as reduction in dexamethasone-induced receptor transactivation at 1 uM by luciferase reporter gene assay. In kind it is functional, cell-based. Particulars: PC-3. In short, it runs like this: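 PC-3 cells express GR endogenously and were transfected only with the MMTV-luc reporter. Compound tested at 1 μM, alone or against transactivation induced by 10 nM dexamethasone. Read-out was luciferase reporter activity.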
For orientation: A reporter such as luciferase makes a cellular process visible.

For assay [3], the system named is PC-3. The experiment in a line: Antagonist activity at androgen receptor ARv7 mutant lacking ligand binding domain expressed in human PC3 cells assessed as reduction in DHT-induced receptor transactivation at 1 uM by luciferase reporter gene assay. In kind it is cell-based. In a few lines: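 AR-v7 (lacks LBD), MMTV-Luc and pRL-TK (Renilla) plasmids transiently transfected into PC-3 cells; cells treated with DMSO vehicle, 0.1 nM DHT, or test compound at 1 μM; transactivation read as luciferase activity (relative luciferase units).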

In the case of `Cc1coc2c1C(=O)C(=O)c1c-2ccc2c1CCCC2(C)C` [TANSHINONE IIA], the result in assay [1] was Active. Also, the outcome in assay [2] and in assay [3] was inactive.
